According to ChEMBL document CHEMBL1132569:

How the values were obtained:
[1] = target: T1, Muscarinic acetylcholine receptor M1 (Homo sapiens) (UniProt P11229); assay: Cooperativity with acetylcholine at human muscarinic acetylcholine receptor M1
T1 sequence (whole entry): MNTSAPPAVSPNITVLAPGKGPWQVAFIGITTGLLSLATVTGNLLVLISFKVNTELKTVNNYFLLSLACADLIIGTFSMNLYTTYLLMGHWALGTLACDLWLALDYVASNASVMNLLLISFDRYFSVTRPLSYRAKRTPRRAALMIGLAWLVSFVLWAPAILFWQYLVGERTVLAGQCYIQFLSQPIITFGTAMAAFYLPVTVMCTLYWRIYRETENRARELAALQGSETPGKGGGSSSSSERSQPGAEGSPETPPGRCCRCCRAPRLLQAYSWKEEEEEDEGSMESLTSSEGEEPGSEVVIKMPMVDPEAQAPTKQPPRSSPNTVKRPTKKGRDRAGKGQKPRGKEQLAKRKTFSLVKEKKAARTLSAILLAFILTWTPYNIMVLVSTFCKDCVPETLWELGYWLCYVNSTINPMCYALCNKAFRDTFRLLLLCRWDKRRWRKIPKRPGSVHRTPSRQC
How it was run: (§1)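 Equilibrium ³H-NMS binding in CHO membranes expressing human m1–m5 receptors was measured with and without ACh, alone and with three agent concentrations. Data were converted to affinity ratios, meaning apparent primary-ligand affinity with agent divided by affinity without it.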

[2] = target: T2, Muscarinic acetylcholine receptor M2 (Homo sapiens) (UniProt P08172); assay: Cooperativity with acetylcholine at human muscarinic acetylcholine receptor M2; how it was run: as §1
T2 sequence (whole entry): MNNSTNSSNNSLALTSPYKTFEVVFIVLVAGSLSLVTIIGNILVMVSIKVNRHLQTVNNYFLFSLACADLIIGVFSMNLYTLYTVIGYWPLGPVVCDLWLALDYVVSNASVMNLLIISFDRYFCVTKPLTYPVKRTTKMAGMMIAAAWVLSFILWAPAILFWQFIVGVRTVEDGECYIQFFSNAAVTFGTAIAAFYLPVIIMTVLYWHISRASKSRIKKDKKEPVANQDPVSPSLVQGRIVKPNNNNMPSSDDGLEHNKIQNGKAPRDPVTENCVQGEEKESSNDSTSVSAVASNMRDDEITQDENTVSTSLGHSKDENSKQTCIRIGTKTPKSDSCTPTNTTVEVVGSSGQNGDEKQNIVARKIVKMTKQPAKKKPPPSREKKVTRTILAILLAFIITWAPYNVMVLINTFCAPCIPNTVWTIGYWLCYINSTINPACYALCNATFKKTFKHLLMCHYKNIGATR

[3] = target: T3, Muscarinic acetylcholine receptor M4 (Homo sapiens) (UniProt P08173); assay: Cooperativity with acetylcholine at human muscarinic acetylcholine receptor M4; how it was run: as §1
T3 sequence (whole entry): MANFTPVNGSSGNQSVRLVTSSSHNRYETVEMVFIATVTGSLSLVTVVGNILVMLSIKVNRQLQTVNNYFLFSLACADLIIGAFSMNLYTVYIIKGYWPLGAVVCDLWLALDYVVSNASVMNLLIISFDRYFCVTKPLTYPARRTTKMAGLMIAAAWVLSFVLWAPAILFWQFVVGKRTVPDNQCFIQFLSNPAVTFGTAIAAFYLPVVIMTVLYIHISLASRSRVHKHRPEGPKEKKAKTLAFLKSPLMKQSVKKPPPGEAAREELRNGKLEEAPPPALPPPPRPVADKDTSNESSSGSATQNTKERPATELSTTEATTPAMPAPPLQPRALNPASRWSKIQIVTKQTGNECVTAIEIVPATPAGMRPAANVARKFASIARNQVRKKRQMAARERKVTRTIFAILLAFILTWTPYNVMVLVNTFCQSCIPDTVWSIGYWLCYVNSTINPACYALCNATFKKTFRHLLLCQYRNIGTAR

[4] = target: T1, Muscarinic acetylcholine receptor M1 (Homo sapiens); assay: Cooperativity with NMS at human muscarinic acetylcholine receptor M1; how it was run: as §1
[5] = target: T1, Muscarinic acetylcholine receptor M1 (Homo sapiens); assay: Binding affinity at the unliganded human muscarinic acetylcholine receptor M1 was estimated as log affinity (log1/M)
How it was run: (§2)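 Equilibrium runs were ≥2 h with 2 × 10⁻⁴ M GTP and 0.1–0.7 nM ³H-NMS. Nonspecific binding was defined with 10⁻⁶ M QNB, and bound ligand was filtered and counted. Log affinities came from semiquantitative plus off-rate, quantitative equilibrium, or nonequilibrium assays, fitted by nonlinear least squares to the allosteric ternary complex model.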

[6] = target: T2, Muscarinic acetylcholine receptor M2 (Homo sapiens); assay: Cooperativity with NMS at human muscarinic acetylcholine receptor M2; how it was run: as §1
[7] = target: T2, Muscarinic acetylcholine receptor M2 (Homo sapiens); assay: Binding affinity at the NMS liganded human muscarinic acetylcholine receptor M2 was estimated as log affinity (log1/M); how it was run: as §2
[8] = target: T1, Muscarinic acetylcholine receptor M1 (Homo sapiens); assay: Binding affinity at the NMS liganded human muscarinic acetylcholine receptor M1 was estimated as log affinity (log1/M); how it was run: as §2
[9] = target: Muscarinic acetylcholine receptor M3 (Homo sapiens) (UniProt P20309); assay: Binding affinity at the NMS liganded human muscarinic acetylcholine receptor M3 was estimated as log affinity (log1/M); how it was run: as §2
Muscarinic acetylcholine receptor M3 (Homo sapiens), sequence (P20309 whole entry, looked up): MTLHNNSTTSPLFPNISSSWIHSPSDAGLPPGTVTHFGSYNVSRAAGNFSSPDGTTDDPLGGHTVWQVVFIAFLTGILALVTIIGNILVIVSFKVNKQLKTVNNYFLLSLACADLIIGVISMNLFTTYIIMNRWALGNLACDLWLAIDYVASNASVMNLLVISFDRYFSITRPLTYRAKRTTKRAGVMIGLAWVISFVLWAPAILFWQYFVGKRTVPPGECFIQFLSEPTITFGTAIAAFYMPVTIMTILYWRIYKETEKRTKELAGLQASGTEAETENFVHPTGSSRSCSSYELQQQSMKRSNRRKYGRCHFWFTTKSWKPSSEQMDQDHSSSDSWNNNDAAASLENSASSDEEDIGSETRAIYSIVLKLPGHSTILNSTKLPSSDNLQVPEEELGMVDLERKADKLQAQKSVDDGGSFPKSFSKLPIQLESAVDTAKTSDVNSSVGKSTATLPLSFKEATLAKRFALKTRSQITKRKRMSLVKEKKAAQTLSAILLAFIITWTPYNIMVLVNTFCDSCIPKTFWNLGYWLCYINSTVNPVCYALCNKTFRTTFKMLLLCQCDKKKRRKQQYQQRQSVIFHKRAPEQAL

[10] = target: T3, Muscarinic acetylcholine receptor M4 (Homo sapiens); assay: Binding affinity at the NMS liganded human muscarinic acetylcholine receptor M4 was estimated as log affinity (log1/M); how it was run: as §2
[11] = target: Muscarinic acetylcholine receptor M3 (Homo sapiens) (UniProt P20309); assay: Cooperativity with acetylcholine at human muscarinic acetylcholine receptor M3; how it was run: as §1
[12] = target: T3, Muscarinic acetylcholine receptor M4 (Homo sapiens); assay: Cooperativity with NMS at human muscarinic acetylcholine receptor M4; how it was run: as §1
[13] = target: Muscarinic acetylcholine receptor M3 (Homo sapiens) (UniProt P20309); assay: Cooperativity with NMS at human muscarinic acetylcholine receptor M3; how it was run: as §1
[14] = target: T3, Muscarinic acetylcholine receptor M4 (Homo sapiens); assay: Binding affinity at the unliganded human muscarinic acetylcholine receptor M4 was estimated as log affinity (log1/M); how it was run: as §2
[15] = target: Muscarinic acetylcholine receptor M3 (Homo sapiens) (UniProt P20309); assay: Binding affinity at the unliganded human muscarinic acetylcholine receptor M3 was estimated as log affinity (log1/M); how it was run: as §2
[16] = target: T2, Muscarinic acetylcholine receptor M2 (Homo sapiens); assay: Binding affinity at the unliganded human muscarinic acetylcholine receptor M2 was estimated as log affinity (log1/M); how it was run: as §2

Structure (SMILES): O=C1C[C@@H]2OCC=C3C[N+]4(Cc5ccc([N+](=O)[O-])cc5)CC[C@]56c7ccccc7N1[C@H]5[C@H]2[C@H]3C[C@@H]64 (stereo partly drawn)
- Cooperativity [1]: 0.8
- Cooperativity [2]: < 0.2
- Cooperativity [3]: < 0.2
- Cooperativity [4]: > 2
- Affinity [5]: < 4.8
- Cooperativity [6]: > 2
- Affinity [7]: 5.6
- Affinity [8]: 5.3
- Affinity [9]: 4.6
- Affinity [10]: 5.4
- Cooperativity [11]: 0.8
- Cooperativity [12]: > 2
- Cooperativity [13]: 1.19
- Affinity [14]: 5
- Affinity [15]: 4.6
- Affinity [16]: 4.8

Structure (SMILES): O=C1C[C@@H]2OCC=C3C[N+]4(Cc5ccccc5)CC[C@]56c7ccccc7N1[C@H]5[C@H]2[C@H]3C[C@@H]64 (stereo partly drawn)
- Cooperativity [1]: < 0.2
- Cooperativity [2]: < 0.2
- Cooperativity [3]: 0.8
- Cooperativity [4]: 2
- Affinity [5]: < 5
- Cooperativity [6]: > 2
- Affinity [7]: 6.3
- Affinity [8]: 5.2
- Affinity [9]: 5.3
- Affinity [10]: 5.6
- Cooperativity [11]: 0.8
- Cooperativity [12]: 2
- Cooperativity [13]: 2
- Affinity [14]: < 5.3
- Affinity [15]: < 5.2
- Affinity [16]: 5.3

Structure (SMILES): N[N+]12CC[C@@]34c5ccccc5N5C(=O)C[C@@H]6OCC=C(C1)[C@H](C[C@@H]32)[C@@H]6[C@H]54 (stereo partly drawn)
- Cooperativity [1]: 0.8
- Cooperativity [2]: 0.8
- Cooperativity [3]: 0.8
- Cooperativity [4]: 2
- Affinity [5]: 4.3
- Cooperativity [6]: > 2
- Affinity [7]: 5.4
- Affinity [8]: 4.7
- Affinity [9]: 4.5
- Affinity [10]: 4.9
- Cooperativity [11]: 0.8
- Cooperativity [12]: > 2
- Cooperativity [13]: 2
- Affinity [14]: < 4.4
- Affinity [15]: < 4.4
- Affinity [16]: < 4.8

Structure (SMILES): O=C1C[C@@H]2OCC=C3C[N+]4(CCc5ccccc5)CC[C@]56c7ccccc7N1[C@H]5[C@H]2[C@H]3C[C@@H]64 (stereo partly drawn)
- Cooperativity [1]: < 0.2
- Cooperativity [2]: < 0.2
- Cooperativity [3]: < 0.2
- Cooperativity [4]: 1.19
- Affinity [5]: 4.9
- Cooperativity [6]: > 2
- Affinity [7]: 5.7
- Affinity [8]: 4.9
- Affinity [9]: 4.6
- Affinity [10]: 5.5
- Cooperativity [11]: < 0.2
- Cooperativity [12]: 2
- Cooperativity [13]: 0.8
- Affinity [14]: 5.2
- Affinity [15]: 4.8
- Affinity [16]: 5.3

Structure (SMILES): O=C1C[C@@H]2OCC=C3C[N+]4(Cc5cccc([N+](=O)[O-])c5)CC[C@]56c7ccccc7N1[C@H]5[C@H]2[C@H]3C[C@@H]64 (stereo partly drawn)
- Cooperativity [1]: 0.8
- Cooperativity [2]: 0.8
- Cooperativity [3]: 0.8
- Cooperativity [4]: 2
- Affinity [5]: < 4.9
- Cooperativity [6]: > 2
- Affinity [7]: 6
- Affinity [8]: 5.1
- Affinity [9]: 4.8
- Affinity [10]: 5.6
- Cooperativity [11]: 0.8
- Cooperativity [12]: > 2
- Cooperativity [13]: 2
- Affinity [14]: < 5.2
- Affinity [15]: < 4.7
- Affinity [16]: < 5.4

Structure (SMILES): C=CC[N+]12CC[C@@]34c5ccccc5N5/C=C6/[C@H]7C[C@H]8[C@@]9(CC[N@@+]8(CC=C)C/C7=C/CO)c7ccccc7N(/C=C(/[C@@H](C[C@@H]31)/C(=C\CO)C2)[C@H]54)[C@@H]69 (stereo partly drawn)
- Cooperativity [1]: < 0.2
- Cooperativity [2]: < 0.2
- Cooperativity [3]: < 0.2
- Cooperativity [4]: 0.8
- Affinity [5]: 4.9
- Cooperativity [6]: > 2
- Affinity [7]: 6.5
- Affinity [8]: 4.5
- Affinity [9]: 3.5
- Affinity [10]: 4.7
- Cooperativity [11]: 0.8
- Cooperativity [12]: 1.19
- Cooperativity [13]: 0.8
- Affinity [14]: 4.7
- Affinity [15]: < 4
- Affinity [16]: 6

Structure (SMILES): C[N+]12CC[C@@]34c5ccccc5N5C(=O)C[C@@H]6OCC=C(C1)[C@H](C[C@@H]32)[C@@H]6[C@H]54 (stereo partly drawn)
- Cooperativity [1]: 0.8
- Cooperativity [2]: < 0.2
- Cooperativity [3]: < 0.2
- Cooperativity [4]: > 2
- Affinity [5]: < 4.1
- Cooperativity [6]: > 2
- Affinity [7]: 5.1
- Affinity [8]: 4.5
- Affinity [9]: 4.1
- Affinity [10]: 4.7
- Cooperativity [11]: 0.8
- Cooperativity [12]: > 2
- Cooperativity [13]: 2
- Affinity [14]: 4.1
- Affinity [15]: < 4
- Affinity [16]: 4.4

Structure (SMILES): C#CC[N+]12CC[C@@]34c5ccccc5N5C(=O)C[C@@H]6OCC=C(C1)[C@H](C[C@@H]32)[C@@H]6[C@H]54 (stereo partly drawn)
- Cooperativity [1]: < 0.2
- Cooperativity [2]: < 0.2
- Cooperativity [3]: 0.8
- Cooperativity [4]: 0.8
- Affinity [5]: 5.2
- Cooperativity [6]: 2
- Affinity [7]: 5.4
- Affinity [8]: 4.7
- Affinity [9]: 4.5
- Affinity [10]: 5
- Cooperativity [11]: < 0.2
- Cooperativity [12]: 2
- Cooperativity [13]: 0.8
- Affinity [14]: 4.8
- Affinity [15]: 4.7
- Affinity [16]: 5.2

Structure (SMILES): CCC[N+]12CC[C@@]34c5ccccc5N5C(=O)C[C@@H]6OCC=C(C1)[C@H](C[C@@H]32)[C@@H]6[C@H]54 (stereo partly drawn)
- Cooperativity [1]: < 0.2
- Cooperativity [2]: < 0.2
- Cooperativity [3]: < 0.2
- Cooperativity [4]: 0.8
- Affinity [5]: 5.2
- Cooperativity [6]: 2
- Affinity [7]: 5.5
- Affinity [8]: 4.8
- Affinity [9]: 4.5
- Affinity [10]: 4.9
- Cooperativity [11]: < 0.2
- Cooperativity [12]: 0.8
- Cooperativity [13]: 0.8
- Affinity [14]: 5.2
- Affinity [15]: 5
- Affinity [16]: 5.2

Structure (SMILES): O=C1C[C@@H]2OCC=C3CN4CC[C@]56c7ccccc7N1[C@H]5[C@H]2[C@H]3C[C@H]46
- Cooperativity [2]: < 0.2
- Cooperativity [3]: 0.8
- Cooperativity [6]: > 2
- Affinity [7]: 5.3
- Affinity [10]: 5.2
- Cooperativity [12]: 2
- Affinity [14]: 5
- Affinity [16]: 5

Structure (SMILES): N#CC[N+]12CC[C@@]34c5ccccc5N5C(=O)C[C@@H]6OCC=C(C1)[C@H](C[C@@H]32)[C@@H]6[C@H]54 (stereo partly drawn)
- Cooperativity [1]: 0.8
- Cooperativity [2]: < 0.2
- Cooperativity [3]: 0.8
- Cooperativity [4]: 2
- Affinity [5]: < 4
- Cooperativity [6]: > 2
- Affinity [7]: 5.1
- Affinity [8]: 4.3
- Affinity [9]: 4.2
- Affinity [10]: 4.8
- Cooperativity [11]: 0.8
- Cooperativity [12]: > 2
- Cooperativity [13]: 2
- Affinity [14]: < 4.4
- Affinity [15]: < 3.9
- Affinity [16]: 4.5

Structure (SMILES): O=C1C[C@@H]2OCC=C3C[N+]4(Cc5ccc(-c6ccccc6)cc5)CC[C@]56c7ccccc7N1[C@H]5[C@H]2[C@H]3C[C@@H]64 (stereo partly drawn)
- Cooperativity [1]: < 0.2
- Cooperativity [2]: < 0.2
- Cooperativity [3]: 0.8
- Cooperativity [4]: 0.8
- Affinity [5]: 5.7
- Cooperativity [6]: > 2
- Affinity [7]: 5.9
- Affinity [8]: 5.3
- Affinity [9]: 5.7
- Affinity [10]: 6.3
- Cooperativity [11]: < 0.2
- Cooperativity [12]: 2
- Cooperativity [13]: 1.19
- Affinity [15]: 5.6
- Affinity [16]: 5.6
